The source made the active and inactive calls. No cut-off for these calls is given here.
Tests used:
Plasmodium berghei [1] = assay: Antimalarial activity against Plasmodium berghei ANKA expressing GFP infected in NMRI mouse assessed as mean survival days at 100 mg/kg/day, po qd for 4 days measured at 24 hrs after last dose; format: functional
How it was run: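 P. berghei-infected mice dosed orally once daily on days 0–3, starting 4 h postinfection, in groups of 3, 10, 30 and 100 mg/kg/day. Red blood cell parasitemia and plasma exposure measured on day 4, 24 h after the last dose. Mean survival days then monitored over 26 further days.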

Plasmodium berghei [2] = assay: Antimalarial activity against Plasmodium berghei ANKA expressing GFP infected in NMRI mouse assessed as effect on mouse survival at 10 mg/kg/day, po qd for 4 days measured at 24 hrs after last dose; format: functional, organism-based
How it was run: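 P. berghei-infected mice dosed orally once daily on days 0–3, first dose 4 h postinfection, at 3, 10, 30 and 100 mg/kg/day. Red blood cell parasitemia and plasma exposure measured on day 4, 24 h after last dose; ED50 derived from dose-response; survival then monitored for 26 further days as mean survival days.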

Plasmodium falciparum [3] = assay: Antimalarial activity against chloroquine, pyrimethamine, cycloguanil-resistant Plasmodium falciparum 7G8; format: functional, organism-based
Plasmodium falciparum [4] = assay: Antimalarial activity against mefloquine-resistant Plasmodium falciparum TM91C235; format: functional, organism-based
Cytochrome P450 2C8 = target: T1, Cytochrome P450 2C8 (Homo sapiens, UniProt P10632); assay: Inhibition of human recombinant CYP2C8 expressed in baculovirus-infected insect cells preincubated for 15 mins followed by substrate addition measured after 30 mins by luminescence assay; format: ADME; conditions: recombinant enzyme, 0.5 h
T1 sequence (P10632 whole entry): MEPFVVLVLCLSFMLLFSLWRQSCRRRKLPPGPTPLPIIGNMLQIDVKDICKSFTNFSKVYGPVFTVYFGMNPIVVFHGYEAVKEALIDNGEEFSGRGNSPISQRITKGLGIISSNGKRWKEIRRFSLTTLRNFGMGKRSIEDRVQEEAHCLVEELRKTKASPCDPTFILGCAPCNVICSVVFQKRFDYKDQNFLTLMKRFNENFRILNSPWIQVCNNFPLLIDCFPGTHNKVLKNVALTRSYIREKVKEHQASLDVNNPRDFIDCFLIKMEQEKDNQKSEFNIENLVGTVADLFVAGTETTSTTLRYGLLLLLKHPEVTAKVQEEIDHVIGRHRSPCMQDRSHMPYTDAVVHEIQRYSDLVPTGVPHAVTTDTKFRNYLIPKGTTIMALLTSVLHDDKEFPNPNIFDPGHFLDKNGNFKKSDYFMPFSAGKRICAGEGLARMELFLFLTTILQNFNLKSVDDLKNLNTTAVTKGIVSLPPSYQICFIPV

SMILES: OC(CNC1CCCCC1)Cn1c2ccc(Br)cc2c2cc(Br)ccc21 (racemic)
- MSD (Plasmodium berghei [1]): 30 days
- Activity (Plasmodium berghei [2]): inactive
- Activity (Plasmodium falciparum [3]): Active
- Activity (Plasmodium falciparum [4]): Active
- inhibition (INH) (Cytochrome P450 2C8): Active

Source: ChEMBL document CHEMBL3098117, “Identification and optimization of an aminoalcohol-carbazole series with antimalarial properties” (ACS Med Chem Lett, 2013)
